One data set deals with HRV51. In words: Cell-based inhibition assay. As to conditions: Human rhinovirus sp., HRV51, WI-38, read-out: EC50 HRV51. The procedure, abridged:
(§1)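 WI-38 cells, confluent or semi-confluent, at 37 °C were infected at MOI 0.05 for 1 h. Inoculum was then replaced with medium containing test compound (up to 100 μM) or DMSO (<0.1%). Cells were incubated up to 168 h, until 80–90% CPE. Virus yield was titrated by TCID50 (Reed–Muench), and EC50 was derived by curve fitting.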

Another data set relates to EV-D68. The data set can be described thus: Cell-based inhibition assay. To be noted: Enterovirus D, EVD68, WI-38, read-out: EC50 EV-D68. In short, it runs like this:
as §1

The subject of the next data set is HRV1B. The data set can be described thus: Cell-based inhibition assay. As to conditions: Human rhinovirus sp., WI-38, read-out: EC50 HRV1B. The procedure, abridged:
as §1

The conditions of data set [1]: ref Dragovich et al., 1999; cited from earlier work.
The conditions of data set [2]: cited from earlier work.
In another data set the test system is HRV strains. As to conditions: read-out: EC50 against HRV strains; ref Patick et al., 2005; cited from earlier work.

SMILES strings stand for the structures.

Turning to `CCOC(=O)/C=C/[C@H](C[C@@H]1CCNC1=O)NC(=O)[C@@H](CC(=O)[C@@H](NC(=O)c1cc(C)on1)C(C)C)Cc1ccc(F)cc1` [AG7088], the EC50 with HRV51 was found to be 50 ± 30 nM; in the data set with EV-D68, 10 ± 3 nM; in the data set on HRV1B it was 20 ± 10 nM. Further, the aqueous solubility result in data set [1] is recorded as “poor aqueous solubility”. The oral bioavailability result in data set [2] (ref Dragovich et al., 1999) was “low oral bioavailability”.
Take `C#CC[C@@H](C(=O)N[C@H](/C=C/C(=O)OCC)C[C@@H]1CCNC1=O)n1cccc(NC(=O)c2cc(C)on2)c1=O` [Compound 1 (Patick et al., 2005)]: the EC50 in the data set with HRV strains was below 100 nM. In addition, the oral availability entry in data set [2] (ref Patick et al., 2005) is on record as “orally available”.
Consider `Cc1cc(CCCOc2c(C)cc(-c3noc(C(F)(F)F)n3)cc2C)on1` [Plecornaril, Pleconaril], for which the EC50 in the data set on HRV51 was found to be 70 ± 20 nM; in the data set with EV-D68, 600 ± 140 nM; with HRV1B it was 270 ± 180 nM.

Values taken from article PMC4698184 (Antiviral Research, 2015).
